This is a sample that favours compounds with a hit; in the whole collection about 1.6% have one here.
ASAP1 GAP inh: ASAP1 ArfGAP inhibition. ASAP1-stimulated ARF1 GTP hydrolysis, GDP FP detection. inhibition, % at 16.5 µM. Q9ULH1. 0.19% of 360,000 active; in the data active = inhibition above about 25%
Target sequence (Q9ULH1 325-724 limits assumed): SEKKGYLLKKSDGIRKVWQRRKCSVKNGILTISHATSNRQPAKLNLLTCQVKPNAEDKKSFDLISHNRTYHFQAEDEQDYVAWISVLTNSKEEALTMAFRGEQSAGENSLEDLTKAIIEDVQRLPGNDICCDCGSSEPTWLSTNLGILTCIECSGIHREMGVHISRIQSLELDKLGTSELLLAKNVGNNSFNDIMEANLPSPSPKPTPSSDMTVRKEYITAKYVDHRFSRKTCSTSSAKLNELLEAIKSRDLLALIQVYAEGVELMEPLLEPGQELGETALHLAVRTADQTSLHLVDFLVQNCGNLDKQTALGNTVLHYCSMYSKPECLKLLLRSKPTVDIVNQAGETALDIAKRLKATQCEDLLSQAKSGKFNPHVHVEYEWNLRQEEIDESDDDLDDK
Neddylation inh: cullin neddylation inhibition; P61081+Q13564; TR-FRET cullin neddylation, biochemical; inhibition, % at 25 µM; 0.58% of 360,000 active; AID 651699; in the data active = inhibition above about 36%
ARFGAP1 inh: rat ARFGAP1 inhibition; Arfgap1-stimulated ARF1 GTP hydrolysis, GDP FP detection; inhibition, % at 16.5 µM; 0.26% of 360,000 active;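 active = inhibition above a per-plate limit, mean inhibition of low control wells plus 3 SD, cut at about 25% in these data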
Target sequence (Q62848 1-136 limits assumed): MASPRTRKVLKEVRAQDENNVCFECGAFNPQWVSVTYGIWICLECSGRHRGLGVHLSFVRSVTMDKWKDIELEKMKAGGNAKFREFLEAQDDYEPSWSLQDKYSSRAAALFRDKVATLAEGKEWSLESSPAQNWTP
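material = rat Arfgap1 catalytic domain, aa 1-136 | also added = human ARF1(Δ1-17)-GTP substrate | compound dosing = one concentration, 16.5 µM, DMSO 1.26% | times = GTP hydrolysis reaction 2 h at 25 °C | measured by = FP, GDP Alexa 633 tracer displaced from anti-GDP antibody, 620/688 nm | evaluation = percent inhibition of Arfgap1-stimulated GTP hydrolysis | replication = single well per compound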
H9c2 protect: protects H9c2 cardiomyocytes from peroxide injury | H2O2 injury protection, ATPLite, 2 h | protection from H2O2 cell death, % at 20 µM | 0.63% of 360,000 active;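 active = compounds giving at least 50% protection of heart cells from peroxide-induced death in the single-dose screen, raw or plate-pattern-corrected value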
Neddyl inh conf: confirmation of human cullin neddylation inhibitors. shares compounds with Neddylation inh. TR-FRET cullin neddylation biochemical assay. calls only at 25 µM. 13% of 1,800 active; in the data active = inhibition above about 40%;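 also: neddylation substrate is the cullin 1 ring ligase complex with SKP2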
Numbers stand for hits; n = inactive; x = no result given; + = active, no number.

SMILES	ASAP1 GAP inh	Neddylation inh	ARFGAP1 inh	H9c2 protect	Neddyl inh conf
NC1=NC(=O)/C(=C/c2c(OS(=O)(=O)c3ccc(Cl)cc3)ccc3ccccc23)S1	n	41	n	n	n
CC(=O)N1CCC(C(=O)N2c3ccccc3N=C(c3ccc(C(F)(F)F)cc3)C2C(=O)NC(C)(C)C)CC1 (stereo not drawn)	n	x	n	x	x
CC(=O)Nc1ccc(Nc2nnc(-c3ccc(C)c(S(=O)(=O)NCC4CCCO4)c3)c3ccccc23)cc1 (stereo not drawn)	n	n	n	n	x
CCC(C)N1C(=O)S/C(=C/c2ccc3c(c2)n(C)c(=O)n3C)C1=O (stereo not drawn)	n	n	n	57	x
Cn1c(=O)c2[nH]c(NN=Cc3ccc(F)cc3)nc2n(C)c1=O	n	x	n	n	x
CCN(CC)CCOC(=O)c1cccc2c1-c1ccccc1C2O (stereo not drawn)	n	37.3	n	n	n
CCOC(=O)C1=C(C(=O)OCC)C2N(Cc3ccc(C#N)cc3)c3ccccc3[C@@]23C[C@@H](C(=O)OC)N(S(=O)(=O)c2ccccc2C)C3=N1 (stereo partly drawn)	n	x	n	x	x
COC1=CC(=O)OC(c2cccc([N+](=O)[O-])c2)C1 (stereo not drawn)	n	n	n	x	x
O=C(c1nc2nc(-c3ccc(Cl)cc3)cc(C(F)(F)F)n2n1)N1CCOCC1	n	41.2	n	n	n
COc1ccc2cc(C(=O)C3CCCN(Cc4cnc(N5CCOCC5)s4)C3)ccc2c1 (stereo not drawn)	n	42	n	n	n
CCOC(=O)C1CSCCS(=O)(=O)N1Cc1ccc(C)cc1 (stereo not drawn)	n	x	n	x	x
Cc1cc(N2CCOCC2)nc2ccc(NC(=O)CCC(=O)N3CCN(c4ccccc4)CC3)cc12	n	x	n	n	x
CCC(=O)N/N=C/c1ccc(-c2ccc([N+](=O)[O-])cc2)o1	n	n	n	n	x
CNC(=O)c1ccc(Nc2nnc(-c3ccc(C)c(S(=O)(=O)NCC4CCCO4)c3)c3ccccc23)cc1 (stereo not drawn)	n	40.4	n	n	n
COc1cccc(-c2cnc3c(NC(C)=O)cc(-c4cccc(NS(C)(=O)=O)c4)cn23)c1	n	n	n	63	x
CC1(C)CC(Cc2ccccc2C(F)(F)F)N(C(=O)OC(C)(C)C)C1 (stereo not drawn)	n	n	n	x	x
CCOc1ccc(-c2cc(C(=O)N/N=C(\C)c3cccnc3)c3ccccc3n2)c(OCC)c1	n	52	n	n	n
CCCN(CCC)S(=O)(=O)c1ccc(C(=O)Nc2cc3oc4ccccc4c3cc2OC)cc1	n	45	n	n	n
COc1ccc(-c2nn(-c3ccccc3)cc2C(=O)Nc2nccs2)cc1	n	n	n	59	x
OCCCNC(=S)Nc1ccc2nccnc2c1	n	48.6	n	n	n
Cc1cc(C)c(O)c(CN(C)Cc2cc(Cl)cc(Cl)c2O)c1	n	37.8	n	n	n
CN1CCc2c(sc3c2C(=O)NC(c2ccccc2)N3)C1 (stereo not drawn)	n	n	n	n	x
COc1cc(-c2cc(C(=O)Nc3ccc(O)cc3)c3ccccc3n2)cc(OC)c1OC	n	n	n	n	x
COc1ccc(/C=C/c2ccncc2)cc1OC	n	n	n	n	x
Cc1c2ccccc2nc2ccccc12	n	50.4	n	n	n
SMILES	ASAP1 GAP inh	Neddylation inh	ARFGAP1 inh	H9c2 protect	Neddyl inh conf
Cc1ccccc1-c1ccc2c(c1)[C@@H]1C[C@H]3[C@@H](CN1CC2)[C@H](C)OC(c1ccccc1)N3C (stereo partly drawn)	n	x	n	x	x
CC(C)OCCCNC(=O)c1cc2c(=O)n(C)c3ccccc3c2n1C	n	n	n	n	x
COc1cc(F)ccc1-c1cc(C(=O)Nc2ccc(NC(C)=O)cc2)[nH]n1	n	54	n	n	+
Cc1cc(C)c2ccc(NN)nc2c1O	n	n	n	79	x
COc1cc(NC(=O)c2cccnc2)c(Cl)cc1NC(=O)c1ccccc1	n	41.1	n	n	n
O=c1[nH]c2ccccc2nc1-c1ccccc1	n	50.3	n	n	+
CC1CCN(C(=O)c2[nH]cnc2C(=O)N(C)CCO)CC1	n	x	n	x	x
Cc1cccc(/C=C2/Sc3ccc(C(=O)NCCN4CCCC4)cc3NC2=O)c1	n	n	n	n	x
Cc1ccc(C(C[N+](=O)[O-])c2c(-c3ccccc3O)[nH][nH]c2=O)cc1 (stereo not drawn)	n	40	n	n	x
COCCCNC(=O)C[C@H]1C[C@@]2(C(=O)OC)C(=C[C@H](COCc3ccccc3)O[C@@H]2C)N(CCC2=CCCCC2)C1=O	n	x	n	x	x
NS(=O)(=O)c1ccc(-c2ccc(/C=N/Nc3ccc(C(=O)O)cc3)o2)cc1	n	43	n	n	n
c1ccc(-c2cc3c(-n4cccc4)ncnc3o2)cc1	n	38.0	n	n	n
Cc1ccc(-n2nc3ccc(NC(=O)C(C)C)cc3n2)cc1	n	43.2	n	n	n
CNC(=O)c1ccc(Nc2nnc(-c3ccc(C(N)=O)cc3)c3ccccc23)cc1	n	n	n	n	x
CCOC(=O)c1snc2c(=O)[nH]cnc12	n	49	n	n	n
CCN(CC)c1cc(C)c2cc(NC(=O)c3ccccc3OC)ccc2n1	n	43	n	n	n
O=C(N/N=C/c1ccc(O)cc1O)/C(=C/c1ccccc1)CCO	n	n	n	57	x
CCOc1cccc2cc(-c3nnc(NCc4ccco4)s3)c(=O)oc12	n	x	n	n	x
COC(=O)c1cc(NC(=O)c2c(-c3ccccc3)noc2C)ccc1N1CCOCC1	n	38	n	n	n
CCc1nnc(NC(=O)CSc2nnc(-c3ccccc3O)n2-c2ccc(C)cc2C)s1	n	41.3	n	n	n
COc1cc(/C=C/C(=O)NCCN2CCOCC2)cc(OC)c1OC	n	44	n	n	n
Cc1ccc2ccc(C#N)cc2c1O	n	43	n	n	+
S=c1[nH]nc(-c2cc(-c3ccccc3)n[nH]2)n1/N=C/C=C/c1ccco1	n	70	n	n	n
CN(C)S(=O)(=O)c1cccc(NC(=O)COC(=O)c2ccc([N+](=O)[O-])o2)c1	n	n	n	102	x
CCCCn1nc(C(=O)Nc2ccc(-n3cnnn3)cc2)c2ccccc2c1=O	n	45	n	n	n
SMILES	ASAP1 GAP inh	Neddylation inh	ARFGAP1 inh	H9c2 protect	Neddyl inh conf
CC(C)C[C@H]1COc2cc(Br)ccc2S(=O)(=O)N1Cc1ccc(Cl)cc1	n	x	n	x	x
Fc1ccc(Nc2nnc(C(F)(F)F)s2)cc1Cl	n	n	n	n	x
CC(C)c1[nH]nc2c1C(c1ccccc1)N(Cc1ccccc1)C2=O (stereo not drawn)	n	x	n	x	x
CC(=O)NCCNc1nc2c(-c3ccccc3)nnn2c2ccccc12	n	n	n	55	x
O=C1NC[C@H](CC2CCCCC2)N(CCc2cc(C(F)(F)F)cc(C(F)(F)F)c2)C1=O	n	n	n	x	x
COC(=O)C1(C(=O)OC)C[C@H](c2cccs2)N(Cc2ccccc2OC)[C@@H]1c1ccc(F)cc1	n	n	n	x	x
COc1ccc(C(=O)N2CCN(c3ccc(N4CCOCC4)nn3)CC2)cc1OC	n	x	n	n	x
CCn1c(=O)c(CCC(=O)NCC2CCCO2)c(C)c2c(C)nn(-c3ccccc3)c21 (stereo not drawn)	n	40	n	n	n
Cc1cc2c(nc1C)CCCN2S(=O)(=O)c1ccc(F)cc1	n	x	n	x	x
Cc1ccc(C(=O)N2CCC[C@@H]2C(=O)N2CCC[C@H]2C(=O)NCc2ccccc2)cc1C	n	x	n	x	x
C=CCn1c(=O)n(CC=C)c(=O)n(CC=C)c1=O	n	x	n	x	x
